# Measured values as given in the RNAGym collection of RNA variant scans (doi:10.1126/science.aae0568).
# Fewer inactive variants are shown than the library holds.
# B1: tRNA (parent)
# chain: GUUCCGUUGGCGUAAUGGUAACGCGUCUCCCUCCUAAGGAGAAGACUGCGGGUUCGAGUCCCGUACGGAACG
# Variants of: B1
# Assay: yeast fitness relative to wild type (ratio to wild type); higher = fitter; tRNA-Arg(CCU), competitive growth, 37 C, YPD
# In short: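 Start and end populations of a pooled competition were compared by 100-nucleotide paired-end sequencing of gene amplicons. The Saccharomyces cerevisiae strains carried tRNA-Arg(CCU) gene variants at the native genomic locus, synthesised with a 3% per-site mutation rate at 69 sites, and competed in YPD at 37°C for 24 hours in six parallel replicates. Darwinian fitness relative to wild type was based on the change in genotype frequencies. Genotypes required ≥ 100 starting reads, and estimates < 0.5 were set to 0.5.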
row,Variant,yeast fitness
1,U8G G10A C62G,≤ 0.5
2,U8C G10A G23C C33U,0.611
3,U8G G12C G39A,≤ 0.5
4,U8G U19A U54A A57U C66U,0.576
5,U8G G23C A37G A70G,0.631
6,U8C G18A C27G C34A U47A,≤ 0.5
7,U8C G12A A40C A69C,0.56
8,U8C U59A A70G,0.556
9,U8C U19A C22G C24U C33G,≤ 0.5
10,U8C C31U A43U G48A U53A,≤ 0.5
11,U8C U28A C46G C55A,0.731
12,U8G A45U,0.648
13,U8C G18U A21C G63A,≤ 0.5
14,U8G G17A C24G C66U,≤ 0.5
15,U8C C33G C34G C46U,≤ 0.5
16,U8G A15U,≤ 0.5
17,U8G C30G C31U G39A,0.507
18,U8C U54C,0.915
19,U8G U13A C30U G39C C55G,0.526
20,U8C U35A,0.6
21,U8C U35G,0.693
22,U8C U26A C61A A65U,≤ 0.5
23,U8G C24A C30G A40G U47G,≤ 0.5
24,U8G U26A G67C,≤ 0.5

row,Variant,yeast fitness
1,U8G C29G G38C G44A,0.803
2,U8G C22U U26A G52A,≤ 0.5
3,U8C U16C G25C U47A A65G,≤ 0.5
4,U8G C24G G63C,≤ 0.5
5,U8C G18C C33U,≤ 0.5
6,U8G C22G G25A G63C,≤ 0.5
7,U8G C24G G41A C49G C60A C62G A70C,≤ 0.5
8,U8G C27U G44C U47A C60U,≤ 0.5
9,U8C U32C C46A C55A,0.625
10,U8G G10C C11U A37G U59C,≤ 0.5
11,U8C G44C,0.911
12,U8G C22U,0.632
13,U8C G25C C29G,≤ 0.5
14,U8G C11G U32A A57U C60A G68C,≤ 0.5
15,U8C G39C,0.67
16,U8C G39A,0.874
17,U8C C55A C61G,≤ 0.5
18,U8C G56U,0.755
19,U8C G56A,1.06
20,U8C C46G,1.04
21,U8C G52A G67A,≤ 0.5
22,U8G C22G G25A G68A,≤ 0.5
23,U8G A45C C49U,≤ 0.5
24,U8C G23C C29G,≤ 0.5

row,Variant,yeast fitness
1,U8G G9U C30A C55U,≤ 0.5
2,U8G A15C G18C C49U U64A A69U,≤ 0.5
3,U8G C11A C30U A57U,0.613
4,U8G C61A,0.562
5,U8C C34U A45C A69C A70C,≤ 0.5
6,U8C G44A U53C C55A A70U,≤ 0.5
7,U8G U16C,0.6
8,U8C G12A G18A A37C C55A C60G G63C,≤ 0.5
9,U8G C24G C33U,≤ 0.5
10,U8G C22U A69U,0.731
11,U8G A42G,0.58
12,U8C G23C C29G A43U G50A A65C,≤ 0.5
13,U8C U16G G41C,≤ 0.5
14,U8C U13A G51A,0.53
15,U8G A21C U64A,0.516
16,U8G U26A G52A U54A C60A,≤ 0.5
17,U8G A42G A57G,≤ 0.5
18,U8C G23A C30G,≤ 0.5
19,U8C G9C A21C C24G U32G G38A,≤ 0.5
20,U8G C24G G41A C49U,≤ 0.5
21,U8G A14G G18A U47A C55G,≤ 0.5
22,U8C G50A A65C,0.603
23,U8G A21U C29U G68C,≤ 0.5
24,U8C U19A C24U G38A U54C C66A,≤ 0.5

row,Variant,yeast fitness
1,U8G C30G C33G C61A A69U,≤ 0.5
2,U8C U13A C24U C29G C33A U47A C55U A65C,0.787
3,U8C G17A C34U C55G,≤ 0.5
4,U8G C31U C66U,≤ 0.5
5,U8C U13A G67U,0.626
6,U8G A20U C62A,0.624
7,U8C U59A C66A,≤ 0.5
8,U8C C31U C49U,0.689
9,U8G C24G,0.537
10,U8G A14U G50A,≤ 0.5
11,U8G C34U A40C,0.591
12,U8C C31G G50C G56C,≤ 0.5
13,U8G G68C,0.583
14,U8G G52A,0.512
15,U8C C34U C55A C62U,0.619
16,U8C G52C,0.639
17,U8C G25C C31U,0.696
18,U8C G23C C29G A45U C66U,≤ 0.5
19,U8C G9A C34U G39C,≤ 0.5
20,U8C U16C C29G,≤ 0.5
21,U8G C30U C31G G39A A45U G52A,0.567
22,U8C G58C,0.919
23,U8C G58A,1.02
24,U8C C33G A43C,≤ 0.5

row,Variant,yeast fitness
1,U8G G38A A69U,0.507
2,U8G U19A U54A A57U G68C,≤ 0.5
3,U8C U19C C55G,≤ 0.5
4,U8C U19C C55U,≤ 0.5
5,U8G C49U G51A A65U,≤ 0.5
6,U8G A20U U53G C66G A70G,≤ 0.5
7,U8G G17A C31A,≤ 0.5
8,U8G G38C G39C A40G G44A C46G G52A,≤ 0.5
9,U8C G17C C22U C34A,≤ 0.5
10,U8G A21U C27G A57G,≤ 0.5
11,U8G G18C C22U C29U C46A C55G,0.574
12,U8C G25C C33A C61U,≤ 0.5
13,U8C U32C G44A A69U,0.724
14,U8G G10C A20G G63A,≤ 0.5
15,U8C G63A,0.864
16,U8C G9A A20C,0.772
17,U8C G23A,0.793
18,U8C C31U G48C C55A C60G A69G,≤ 0.5
19,U8G A21G C27A U35A C62A A65C G67A,≤ 0.5
20,U8G G51C C60A,≤ 0.5
21,U8G G51A A65C C66U,≤ 0.5
22,U8G C29G C66A,≤ 0.5
23,U8C G41A,0.92
24,U8G C33A C49U C66G,≤ 0.5

row,Variant,yeast fitness
1,U8G C33A C49U C66U,0.609
2,U8G G25C A36G G48A,≤ 0.5
3,U8C G9A G41C A69U,≤ 0.5
4,U8C G17A G41C A65U,≤ 0.5
5,U8C G17A G41C A65C,≤ 0.5
6,U8G C29U C31U U54G A65U G67A,≤ 0.5
7,U8C U19A,0.923
8,U8C U64A A65U,0.553
9,U8C G38A,0.885
10,U8C G38C,0.799
11,U8G A43C G52A,0.847
12,U8G C33U A57C U64C A70G,0.511
13,U8G A37C G52C,0.627
14,U8G A14G U26A C62U,0.578
15,U8G G9C A37U G50C,≤ 0.5
16,U8G C24U C29G A45G C61U A65C G67A G68A,0.568
17,U8C G10A A40G G67A,0.593
18,U8G A21C C24U C33A,≤ 0.5
19,U8C G9A A40C A45G A57G,≤ 0.5
20,U8C G23A C30G C61A G67A,≤ 0.5
21,U8G C11U U64A A70C,0.619
22,U8C G17A G50A A69C,≤ 0.5
23,U8G U13A,0.56
24,U8G C22U C62U,0.529

row,Variant,yeast fitness
1,U8C G67U,0.862
2,U8C U13C C27A,0.574
3,U8C U32A,0.755
4,U8G G12A A20G,≤ 0.5
5,U8G U13A C34G,≤ 0.5
6,U8C U16C C24U U47A C55U,≤ 0.5
7,U8G U16G C62G,0.616
8,U8C C46A C62U,0.774
9,U8G C46U C55A C66U,0.524
10,U8C G25A,0.931
11,U8G A36C A45U C49U,≤ 0.5
12,U8C U26G C33G A37C U54A,≤ 0.5
13,U8G C31U A37G U54A C55A,≤ 0.5
14,U8G C11G U32A C55U G67C,≤ 0.5
15,U8C U32G U47C C55G,≤ 0.5
16,U8C U32C G48A,0.591
17,U8G U13A A43G U53A,0.58
18,U8G C27U C62G,≤ 0.5
19,U8C U32A U47A G56C,0.944
20,U8G C22U G23A C24G A43U,≤ 0.5
21,U8C G17C A42G C61A,≤ 0.5
22,U8C G23A C34A A42U C46A A57C G67C,≤ 0.5
23,U8C G12A G51A C66A,≤ 0.5
